Laboratory results taken from ChEMBL document CHEMBL4229415, “Design, synthesis and biological evaluation of novel series of 2H-benzo[b][1,4]oxazin-3(4H)-one and 2H-benzo[b][1,4]oxazine scaffold derivatives as PI3Kα inhibitors” (Bioorg Med Chem, 2018).

Tests used:
SNU-638 = assay: Antiproliferative activity against human SNU638 cells after 72 hrs by SRB assay; assay type: functional, cell-based; conditions: SNU-638, 72 h
MDA-MB-231 = assay: Antiproliferative activity against human MDA-MB-231 cells after 72 hrs by SRB assay; assay type: functional, cell-based; conditions: MDA-MB-231, 72 h
HCT-116 = assay: Antiproliferative activity against human HCT116 cells after 72 hrs by SRB assay; assay type: functional, cell-based; conditions: HCT-116, 72 h
HUVEC = assay: Antiproliferative activity against HUVEC after 72 hrs by SRB assay; assay type: cell-based; conditions: Homo sapiens
Method in brief: (§1)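 Normal human cells (MRC5, HUVEC) exposed to graded compound concentrations for 72 h at 37 °C, 5% CO2, fixed with 10% TCA and stained by SRB. IC50 obtained by non-linear regression of percent growth against concentration.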

Homo sapiens [1] = organism: Homo sapiens; assay: Selectivity ratio of IC50 for recombinant human PI3K-delta to IC50 for recombinant human PI3K-alpha
Method in brief: (§2)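 Ratios derived from isoform IC50 values obtained in the ADP-Glo lipid-kinase assay: each enzyme preincubated 15 min with compound and lipid substrate, reaction started with ATP (250 µM stock), 1 h at room temperature, luminescence read and IC50 fitted by normalized nonlinear regression.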

[2] = target: T1, Phosphatidylinositol 4,5-bisphosphate 3-kinase catalytic subunit alpha isoform (Homo sapiens, UniProt P42336); assay: Inhibition of PI3K-alpha in human HCT116 cells assessed as reduction in Akt phosphorylation at Thr-308 residue by Western blot analysis; assay type: cell-based
T1 sequence (P42336 whole entry, canonical isoform): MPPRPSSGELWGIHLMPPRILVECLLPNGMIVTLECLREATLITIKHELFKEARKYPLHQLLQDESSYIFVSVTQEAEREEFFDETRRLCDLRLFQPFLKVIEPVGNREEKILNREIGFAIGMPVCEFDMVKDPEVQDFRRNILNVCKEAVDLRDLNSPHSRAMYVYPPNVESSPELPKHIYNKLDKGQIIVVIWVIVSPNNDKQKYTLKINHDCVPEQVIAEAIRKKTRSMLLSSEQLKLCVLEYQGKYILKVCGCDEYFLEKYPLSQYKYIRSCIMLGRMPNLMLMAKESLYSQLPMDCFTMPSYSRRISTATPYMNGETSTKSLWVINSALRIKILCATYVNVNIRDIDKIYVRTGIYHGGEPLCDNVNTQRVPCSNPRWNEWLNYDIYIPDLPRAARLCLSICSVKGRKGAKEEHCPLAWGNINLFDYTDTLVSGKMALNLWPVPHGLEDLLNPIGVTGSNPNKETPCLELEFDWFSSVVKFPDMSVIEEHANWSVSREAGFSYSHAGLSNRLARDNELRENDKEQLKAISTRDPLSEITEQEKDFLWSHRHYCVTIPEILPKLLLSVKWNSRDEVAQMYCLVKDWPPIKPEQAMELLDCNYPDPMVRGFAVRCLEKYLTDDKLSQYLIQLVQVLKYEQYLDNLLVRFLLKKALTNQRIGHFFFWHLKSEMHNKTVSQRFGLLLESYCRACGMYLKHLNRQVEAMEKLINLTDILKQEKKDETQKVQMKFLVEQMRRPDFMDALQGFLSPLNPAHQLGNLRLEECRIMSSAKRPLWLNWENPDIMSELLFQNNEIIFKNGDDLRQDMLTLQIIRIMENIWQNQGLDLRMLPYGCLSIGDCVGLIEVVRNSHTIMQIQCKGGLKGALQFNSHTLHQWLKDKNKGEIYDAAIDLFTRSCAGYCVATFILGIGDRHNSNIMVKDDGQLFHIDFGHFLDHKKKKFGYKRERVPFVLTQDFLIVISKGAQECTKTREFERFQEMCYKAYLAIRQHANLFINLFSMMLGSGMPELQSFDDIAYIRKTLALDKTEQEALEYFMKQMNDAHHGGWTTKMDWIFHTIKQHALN
Method in brief: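 Equal protein amounts separated by 10% SDS-PAGE, transferred to PVDF, probed with the indicated antibodies; β-actin as internal control.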

[3] = target: Phosphatidylinositol 4,5-bisphosphate 3-kinase catalytic subunit gamma isoform (Homo sapiens, UniProt P48736); assay: Inhibition of recombinant human PI3K-gamma using PIP2:3PS as substrate preincubated for 15 mins followed by ATP addition measured after 1 hr by ADP-Glo assay
Sequence of Phosphatidylinositol 4,5-bisphosphate 3-kinase catalytic subunit gamma isoform (P48736 whole entry, canonical isoform): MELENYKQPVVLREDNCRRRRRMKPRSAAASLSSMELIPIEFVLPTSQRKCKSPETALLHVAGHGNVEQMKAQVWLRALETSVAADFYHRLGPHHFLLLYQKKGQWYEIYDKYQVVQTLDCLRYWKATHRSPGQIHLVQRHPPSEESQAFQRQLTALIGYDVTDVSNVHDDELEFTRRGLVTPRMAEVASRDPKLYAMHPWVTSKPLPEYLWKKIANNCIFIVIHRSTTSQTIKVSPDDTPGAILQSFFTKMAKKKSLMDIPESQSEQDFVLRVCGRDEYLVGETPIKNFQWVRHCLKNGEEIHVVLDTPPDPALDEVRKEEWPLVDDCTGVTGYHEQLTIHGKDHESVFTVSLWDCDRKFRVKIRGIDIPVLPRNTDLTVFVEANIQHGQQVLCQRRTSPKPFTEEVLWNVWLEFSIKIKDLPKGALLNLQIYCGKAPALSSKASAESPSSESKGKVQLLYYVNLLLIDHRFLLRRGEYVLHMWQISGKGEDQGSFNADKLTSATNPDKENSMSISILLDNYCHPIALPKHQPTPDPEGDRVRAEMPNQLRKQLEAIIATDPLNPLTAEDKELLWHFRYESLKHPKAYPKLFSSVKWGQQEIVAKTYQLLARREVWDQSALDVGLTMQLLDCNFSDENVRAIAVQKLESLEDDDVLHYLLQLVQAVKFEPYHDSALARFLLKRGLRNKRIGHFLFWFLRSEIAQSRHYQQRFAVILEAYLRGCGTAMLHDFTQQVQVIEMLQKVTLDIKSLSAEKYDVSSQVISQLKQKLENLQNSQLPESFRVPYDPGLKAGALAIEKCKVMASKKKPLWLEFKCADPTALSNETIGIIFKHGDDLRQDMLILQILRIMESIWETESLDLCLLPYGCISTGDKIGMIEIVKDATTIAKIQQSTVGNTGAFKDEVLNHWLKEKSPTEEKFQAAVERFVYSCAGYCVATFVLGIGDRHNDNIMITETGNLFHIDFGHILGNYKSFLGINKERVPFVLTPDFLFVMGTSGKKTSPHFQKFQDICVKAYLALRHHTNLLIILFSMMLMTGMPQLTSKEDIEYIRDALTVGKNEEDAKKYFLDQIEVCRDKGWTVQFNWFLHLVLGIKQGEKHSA
Method in brief: (§3)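 Luminescent ADP-production readout (PI3K-Glo Class I kit). Enzymes p110α/p85α, p110β/p85α, p120γ or p110δ/p85α diluted in reaction buffer with lipid substrate, preincubated with serially diluted compound 15 min at room temperature. ADP-Glo reagent 40 min, then detection reagent 40 min. IC50 by normalized nonlinear dose-response fit.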

Homo sapiens [4] = organism: Homo sapiens; assay: Selectivity ratio of IC50 for recombinant human PI3K-beta to IC50 for recombinant human PI3K-alpha; method in brief: as §2
MRC5 = assay: Antiproliferative activity against human MRC5 cells after 72 hrs by SRB assay; assay type: cell-based; conditions: MRC5, 72 h; method in brief: as §1
Homo sapiens [5] = organism: Homo sapiens; assay: Selectivity ratio of IC50 for recombinant human PI3K-gamma to IC50 for recombinant human PI3K-alpha; method in brief: as §2
[6] = target: Phosphatidylinositol 4,5-bisphosphate 3-kinase catalytic subunit beta isoform (Homo sapiens, UniProt P42338); assay: Inhibition of recombinant human PI3K-beta using PIP2:3PS as substrate preincubated for 15 mins followed by ATP addition measured after 1 hr by ADP-Glo assay; method in brief: as §3
Sequence of Phosphatidylinositol 4,5-bisphosphate 3-kinase catalytic subunit beta isoform (P42338 whole entry, canonical isoform): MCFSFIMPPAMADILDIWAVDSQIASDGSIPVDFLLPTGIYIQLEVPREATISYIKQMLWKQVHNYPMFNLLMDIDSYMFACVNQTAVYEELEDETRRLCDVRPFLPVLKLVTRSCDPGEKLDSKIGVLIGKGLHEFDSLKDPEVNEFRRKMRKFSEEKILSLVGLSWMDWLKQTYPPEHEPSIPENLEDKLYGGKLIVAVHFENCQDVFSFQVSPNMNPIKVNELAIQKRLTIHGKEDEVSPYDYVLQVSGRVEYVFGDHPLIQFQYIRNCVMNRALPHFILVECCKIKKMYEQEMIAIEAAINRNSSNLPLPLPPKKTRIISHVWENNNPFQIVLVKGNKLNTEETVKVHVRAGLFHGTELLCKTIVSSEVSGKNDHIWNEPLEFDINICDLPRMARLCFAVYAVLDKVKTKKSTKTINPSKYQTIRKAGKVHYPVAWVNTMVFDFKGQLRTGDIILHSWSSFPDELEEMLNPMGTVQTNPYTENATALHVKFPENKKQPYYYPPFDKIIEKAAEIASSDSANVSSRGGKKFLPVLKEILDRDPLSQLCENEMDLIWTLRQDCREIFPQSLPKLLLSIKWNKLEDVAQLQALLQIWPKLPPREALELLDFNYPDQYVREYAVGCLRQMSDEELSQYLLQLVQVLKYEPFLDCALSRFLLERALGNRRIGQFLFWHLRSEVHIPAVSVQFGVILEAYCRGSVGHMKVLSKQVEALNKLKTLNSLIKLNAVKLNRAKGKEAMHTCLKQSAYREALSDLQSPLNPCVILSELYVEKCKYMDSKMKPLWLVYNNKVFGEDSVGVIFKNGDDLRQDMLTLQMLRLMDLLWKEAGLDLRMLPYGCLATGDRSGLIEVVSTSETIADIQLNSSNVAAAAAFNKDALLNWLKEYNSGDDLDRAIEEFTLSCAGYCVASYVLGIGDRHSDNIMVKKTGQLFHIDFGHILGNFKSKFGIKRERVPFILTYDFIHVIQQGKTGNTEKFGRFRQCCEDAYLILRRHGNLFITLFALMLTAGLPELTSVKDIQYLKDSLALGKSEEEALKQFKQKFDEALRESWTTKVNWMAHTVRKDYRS

[7] = target: T2, Phosphatidylinositol 4,5-bisphosphate 3-kinase catalytic subunit delta isoform (Homo sapiens, UniProt O00329); assay: Inhibition of recombinant human PI3K-delta using PIP2:3PS as substrate preincubated for 15 mins followed by ATP addition measured after 1 hr by ADP-Glo assay; method in brief: as §3
T2 sequence (O00329 whole entry): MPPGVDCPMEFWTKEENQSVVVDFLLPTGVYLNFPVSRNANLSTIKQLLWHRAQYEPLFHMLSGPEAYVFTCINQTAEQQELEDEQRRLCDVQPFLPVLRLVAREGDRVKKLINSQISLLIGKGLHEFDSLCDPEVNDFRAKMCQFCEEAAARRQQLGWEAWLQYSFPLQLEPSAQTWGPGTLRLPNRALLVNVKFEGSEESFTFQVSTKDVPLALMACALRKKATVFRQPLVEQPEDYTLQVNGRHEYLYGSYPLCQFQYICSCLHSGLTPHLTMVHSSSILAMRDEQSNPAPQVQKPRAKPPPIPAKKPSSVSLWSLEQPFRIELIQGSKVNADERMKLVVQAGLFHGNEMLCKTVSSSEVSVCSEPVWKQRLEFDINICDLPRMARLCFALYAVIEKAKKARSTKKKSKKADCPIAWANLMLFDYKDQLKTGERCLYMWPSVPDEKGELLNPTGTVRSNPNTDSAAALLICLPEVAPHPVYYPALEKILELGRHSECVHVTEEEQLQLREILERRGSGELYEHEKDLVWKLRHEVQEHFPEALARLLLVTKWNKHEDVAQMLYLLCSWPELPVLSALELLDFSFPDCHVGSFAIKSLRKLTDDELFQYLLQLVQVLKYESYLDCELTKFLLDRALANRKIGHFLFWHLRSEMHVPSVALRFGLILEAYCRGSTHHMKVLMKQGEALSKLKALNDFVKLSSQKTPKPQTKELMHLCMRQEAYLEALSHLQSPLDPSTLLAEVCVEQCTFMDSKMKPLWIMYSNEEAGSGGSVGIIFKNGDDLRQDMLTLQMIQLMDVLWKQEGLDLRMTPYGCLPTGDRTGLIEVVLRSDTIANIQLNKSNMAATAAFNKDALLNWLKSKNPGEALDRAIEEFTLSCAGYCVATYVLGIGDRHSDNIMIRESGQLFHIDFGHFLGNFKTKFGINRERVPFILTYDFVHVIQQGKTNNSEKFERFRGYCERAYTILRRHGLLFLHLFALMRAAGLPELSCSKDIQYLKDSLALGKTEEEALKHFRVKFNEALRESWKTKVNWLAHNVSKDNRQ

[8] = target: T1, Phosphatidylinositol 4,5-bisphosphate 3-kinase catalytic subunit alpha isoform; assay: Inhibition of recombinant human PI3K-alpha using PIP2:3PS as substrate preincubated for 15 mins followed by ATP addition measured after 1 hr by ADP-Glo assay; method in brief: as §3

| SMILES | IC50 (SNU-638) [µM] | IC50 (MDA-MB-231) [µM] | IC50 (HCT-116) [µM] | further results |
| --- | --- | --- | --- | --- |
| COc1ncc(-c2ccc3c(c2)N(Cc2ccc(F)cc2)C(=O)CO3)cc1NS(=O)(=O)c1ccc(F)cc1F | 7.84 | 4.98 | 1.24 |  |
| COc1ncc(-c2ccc3c(c2)N(CCCn2ccccc2=O)C(=O)CO3)cc1NS(=O)(=O)c1ccc(F)cc1F | 6.76 | 12.4 | 4.23 |  |
| CCCCS(=O)(=O)Nc1cc(-c2ccc3c(c2)N(Cc2ccncc2)C(=O)CO3)cnc1OC | 46.5 | 37.9 | 41.4 |  |
| CCCCS(=O)(=O)Nc1cc(-c2ccc3c(c2)N(CCCN(C)C)C(=O)CO3)cnc1OC | 8.97 | 9.35 | 8.43 |  |
| COC(=O)CCN1CCN(C2=Nc3cc(-c4cnc(OC)c(NS(=O)(=O)c5ccc(F)cc5F)c4)ccc3OC2)CC1 | 24.9 | 22.8 | 18.6 |  |
| CCCCS(=O)(=O)Nc1cc(-c2ccc3c(c2)N(CCC(=O)N2CCOCC2)C(=O)CO3)cnc1OC | 41.9 | 43.8 | 23.5 |  |
| CCCCS(=O)(=O)Nc1cc(-c2ccc3c(c2)N(CCCn2cccn2)C(=O)CO3)cnc1OC | 36.2 | 37.9 | 33.6 |  |
| COc1ncc(-c2ccc3c(c2)N(Cc2ccncc2)C(=O)CO3)cc1NS(=O)(=O)c1ccc(F)cc1F | 6.96 | 5.49 | 2.22 |  |
| CCCCS(=O)(=O)Nc1cc(-c2ccc3c(c2)N(CCCn2ccnc2)C(=O)CO3)cnc1OC | 32.7 | 40.4 | 32.9 |  |
| COc1ncc(-c2ccc3c(c2)N(CCC(=O)N2CCOCC2)C(=O)CO3)cc1NS(=O)(=O)c1ccc(F)cc1F | 5.77 | 3.26 | 3.18 |  |
| CCOC(=O)CN1CCN(C2=Nc3cc(-c4cnc(OC)c(NS(=O)(=O)c5ccc(F)cc5F)c4)ccc3OC2)CC1 | 21.4 | 17.2 | 14.5 |  |
| COc1ncc(-c2ccc3c(c2)N=C(N2CCN(CCCO)CC2)CO3)cc1NS(=O)(=O)c1ccc(F)cc1F | 4.97 | 4.78 | 3.26 |  |
| CCCCS(=O)(=O)Nc1cc(-c2ccc3c(c2)N(CCN2CCOCC2)C(=O)CO3)cnc1OC | 20.4 | 19.5 | 15.8 |  |
| COc1ncc(-c2ccc3c(c2)N=C(N2CCN(CCO)CC2)CO3)cc1NS(=O)(=O)c1ccc(F)cc1F | 7.39 | 8.26 | 6.18 |  |
| COc1ncc(-c2ccc3c(c2)N(CCCN2CCOCC2)C(=O)CO3)cc1NS(=O)(=O)c1ccc(F)cc1F | 0.52 | 0.49 | 0.58 | IC50 (HUVEC): 15.6 µM; Ratio IC50 (Homo sapiens [1]): 15.9; inhibition [2]: Dose-dependent effect; IC50 [3]: 0.185 µM; Ratio IC50 (Homo sapiens [4]): 14.3; IC50 (MRC5): 32.8 µM; Ratio IC50 (Homo sapiens [5]): 7; IC50 [6]: 0.382 µM; IC50 [7]: 0.425 µM; IC50 [8]: 0.0267 µM |
| Cn1c(=O)n(-c2ccc(C(C)(C)C#N)cc2)c2c3cc(-c4cnc5ccccc5c4)ccc3ncc21 [DACTOLISIB] |  | 0.56 |  |  |
| CCCCS(=O)(=O)Nc1cc(-c2ccc3c(c2)N(CCCn2ccccc2=O)C(=O)CO3)cnc1OC | 44.3 | 47.9 | 42.6 |  |
| CCCCS(=O)(=O)Nc1cc(-c2ccc3c(c2)N(CCCN2CCOCC2)C(=O)CO3)cnc1OC | 5.01 | 4.23 | 4.62 |  |
| COc1ncc(-c2ccc3c(c2)N(CCN2CCOCC2)C(=O)CO3)cc1NS(=O)(=O)c1ccc(F)cc1F | 2.38 | 1.82 | 2.4 |  |
| CCCCS(=O)(=O)Nc1cc(-c2ccc3c(c2)N(CCCN(CC)CC)C(=O)CO3)cnc1OC | 17.6 | 13.8 | 14.6 |  |
